Shown are actives, neighbours in structure and some others; about 8.8% of the full set was active somewhere.
M1 antag: antagonists of rat M1 muscarinic receptor. AID 628, 2007. Muscarinic acetylcholine receptor M1 (Rattus norvegicus), P08482. 3.4% of 64,000 active. B-score at 10 µM. CHO-M1 cells, Fluo-4 calcium, ACh EC80 antagonist mode; active compounds read low;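 active = calcium fluorescence response, raw or row-and-column corrected B-score, differing from the plate sample mean either way at a set confidence level, mostly lower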
M1 agonist: M1 muscarinic receptor agonists, primary screen, CHO-M1 cells, Fluo-4 calcium, agonist mode; Muscarinic acetylcholine receptor M1; AID 626, 2007; Fluo-4 calcium fluorescence; active compounds read high; 3% of 64,000 active; B-score at 10 µM;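 active = fluorescence rise, raw or as B-score row- and column-corrected plate score, outside the 99.7% band of its plate's samples, either direction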
SF1 activator: activators of human SF-1, primary screen, cell-based, CHO-K1, Gal4-SF-1 LBD, luciferase luminescence | AID 522, 2006 | 1.9% of 65,000 active | activation, % at 10 µM | CHO-K1 Gal4-SF-1 LBD luciferase reporter; % increase over DMSO SF-1-specific signal;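 active = activation above the mean activation of all tested compounds plus 3 SD, cut at about 50% in these data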
Target sequence (Q13285 whole entry, looked up, the tested form may be a part): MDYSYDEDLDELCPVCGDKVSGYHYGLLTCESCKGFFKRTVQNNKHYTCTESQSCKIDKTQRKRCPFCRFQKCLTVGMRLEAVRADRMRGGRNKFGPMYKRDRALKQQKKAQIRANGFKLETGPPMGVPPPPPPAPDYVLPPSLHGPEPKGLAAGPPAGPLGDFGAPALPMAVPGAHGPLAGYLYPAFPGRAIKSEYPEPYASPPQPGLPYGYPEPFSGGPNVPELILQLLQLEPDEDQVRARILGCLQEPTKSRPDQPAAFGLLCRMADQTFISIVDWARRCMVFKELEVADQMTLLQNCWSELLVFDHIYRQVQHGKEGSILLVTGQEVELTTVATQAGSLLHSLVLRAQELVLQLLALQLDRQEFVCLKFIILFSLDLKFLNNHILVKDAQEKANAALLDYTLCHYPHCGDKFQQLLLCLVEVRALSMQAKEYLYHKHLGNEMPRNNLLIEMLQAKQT
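Test system: CHO-K1 cells with Gal4–hSF-1 LBD chimera plus Gal4-driven luciferase; Input: 4,000 cells/well; Compound: 10 µM only; Times: 20 h compound treatment, 37 °C; Measured by: steady-glow luciferase luminescence, read after 15 min reagent incubation; Measure: percent activation versus DMSO; Control set: DMSO and mock-transfected background; Replicates: one test per compound.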
S1P1 ag-PAM: S1P1 agonists and agonism potentiators, primary screen, cell-based, primary and confirmation screens, CRE-bla reporter | Sphingosine 1-phosphate receptor 1 (Homo sapiens), P21453 | S1P1 CRE-bla cells, forskolin, beta-lactamase FRET, potentiator mode; S1P1 agonist co-added at EC20, 2 nM; 100% = saturating reference agonist, 0% = basal | activation, % at 9.5 µM | 0.57% of 56,000 active;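 active = activation above a cutoff set at the mean activation of all tested compounds plus 3 SD, cut at about 54% in these data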;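 note: forskolin at 4 µM as EC80 and the EC20 agonist is SEW2871; 100% = SEW2871 at its EC100 plus forskolin at EC80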
S1P3 ag: human S1P3 receptor agonists, primary screen, cell-based, primary and confirmation, NFAT-BLA reporter | Sphingosine 1-phosphate receptor 3 (Homo sapiens), Q99500 | S1P3 NFAT-BLA reporter cells, agonism, FRET ratio; relative to 1 µM S1P, basal subtracted | activation, % at 4.5 µM | 0.1% of 60,000 active | AID 373, 2006;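 active = activation above the screen-wide mean plus 3 SD, cut at about 4.5% in these data, passing the limit was not always enough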
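Assay system: stable CHO line with human S1P3, Gα16, NFAT-BLA reporter; Detection: FRET β-lactamase substrate fluorescence, excitation 405 nm, 460/535 nm emission ratio, background-subtracted; Read-out: percent activation versus median 1 µM S1P response, basal-subtracted, per plate; Incubation: cells plated overnight, compound 4 h 37 °C, substrate 2 h RT.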
RORA act: activators of orphan receptor RORA, primary screen, cell-based, luminescence | Nuclear receptor ROR-alpha (Homo sapiens), P35398 | CHO-K1 Gal4-RORA LBD luciferase reporter; percent increase over mock-subtracted basal signal | activation, % at 10 µM | 1.5% of 65,000 active | AID 560, 2006;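 active = activation above the mean of all tested compounds plus 3 SD, cut at about 49% in these data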;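 note: 0% = DMSO-treated RORA cells and 100% = added signal equal to DMSO minus mock-transfected cells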
M1 ag confirm: rat M1 muscarinic receptor agonists, confirmation, CHO-M1 cells, Fluo-4 calcium, duplicate retest; shares compounds with M1 agonist; Fluo-4 calcium fluorescence, agonist mode; actives lie on both sides; fluorescence change (max-min) at 10 µM; 19% of 1,700 active;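 active = fluorescence change differs from the solvent-only DMSO control mean at a set confidence level in both duplicate runs; inconclusive = differs from solvent-only control mean in just one of two runs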;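 note: an EC20 dose of acetylcholine follows compound addition during the same imaging run; raw fluorescence intensity difference in instrument units with no normalization to controls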
M4 agonist ctr: agonist activity at rat M4 receptor, confirmation, counter-screen for M1 allosteric modulator project, cell-based, agonist mode; CHO M4/Gqi5 cells, Fluo-4 calcium fluorescence; actives lie on both sides; AID 1741, 2009; shares compounds with M1 agonist; fluorescence change (max-min) at 10 µM; 9% of 1,700 active;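 active = fluorescence change differing from the plate's solvent-only control wells at 99.7% confidence in both duplicates, whether higher or lower; inconclusive = differs from solvent controls in only one of two duplicates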
M1 antag confirm: rat M1 muscarinic receptor antagonists, confirmation, CHO cells, Fluo-4 calcium, duplicate; ACh EC80 antagonism; active compounds read low; 43% of 1,700 active; shares compounds with M1 antag; calcium response (max-min fluorescence) at 10 µM;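 active = calcium response below the same-plate mean of wells given acetylcholine alone at its 80%-effect dose, minus 3 SD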;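 note: raw fluorescence intensity difference in arbitrary instrument units and not normalized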
mGluR4 antag: human mGluR4 response to M1 antagonist hits, M1 allosteric modulator project, cell-based, antagonist mode, secondary assay 1; AID 678, 2007; fluorescence response (max-min) at 10 µM; shares compounds with M1 antag; 0.9% of 1,700 active; CHO-mGluR4 calcium flux, Fluo-4 fluorescence, glutamate EC80; active compounds read low;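 active = fluorescence response below the plate's average for near-maximal glutamate wells, less 3 SD of those wells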;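 note: raw unnormalized fluorescence span taken in the window right after glutamate addition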
Numbers without * were called inactive; ? = inconclusive; nt = no result given.

SMILES	M1 antag	M1 agonist	SF1 activator	S1P1 ag-PAM	S1P3 ag	RORA act	M1 ag confirm	M4 agonist ctr	others
COc1cc2[nH]c(=O)n(CCCCCC(=O)N3CCN(c4ccccn4)CC3)c(=O)c2cc1OC	0.376	7.24*	-9.6	nt	nt	-11.5	-10.3	-41.9
CN1CCc2c(sc3c2C(=O)NC(c2cccc(OC(=O)c4cccs4)c2)N3)C1 (stereo not given)	-0.0138	5.72*	57.9*	-6.8	-1.4	62.3*	38.8	41.1
COc1ccccc1C(=O)Nc1cccc(-c2cn3ccsc3n2)c1	0.251	4.69*	8.3	15.6	-1.6	2.1	?	-40.3
CN1CC(=O)N/C1=N\C(=O)Nc1ccc2c(c1)N(C)C(=O)CS2	-0.79	-0.057	-4.3	nt	nt	-7.7	nt	nt
COc1ccccc1S(=O)(=O)Cc1ccc(C(=O)NC(C)c2ccc3c(c2)OCCO3)o1 (stereo not given)	-0.0648	2.03	-0.8	2.9	-0.5	-1.3	nt	nt
Cn1c(C(=O)NCCN2CCc3ccccc3C2)cc2c(=O)n(C)c3ccccc3c21	-2.02	2.91*	16.3	-17.2	0.3	6.4	?	-48.9
CCCn1nnnc1SCC(=O)N(C(C)C)C(C)C	0.0316	0.553	5.3	24.4	-0.2	-2.9	nt	nt
CC(C)COC(=O)C(C#N)c1nc2ccccc2nc1N1CCN(Cc2ccccc2)CC1 (stereo not given)	-1.32*	-2.29*	-16.8	5.1	-0.4	14.2	8.35	-8.44	M1 antag confirm=631;mGluR4 antag=178
O=C(CCn1c(=O)oc2ccccc21)N1CCc2ccccc21	0.085	0.0909	10.5	-11.7	1.2	3.0	nt	nt
CC1CCCCN1CCNC(=O)c1cc2c(=O)n(C)c3ccccc3c2n1C (stereo not given)	-4.17*	-2.73*	16.1	-4.8	-0.1	7.1	-17.1	-24.9	M1 antag confirm=419*;mGluR4 antag=254
CCOc1ncccc1C(=O)Nc1ccc2c(C)cc(=O)oc2c1	0.445	13.4*	6.0	-7.9	-0.7	-14.7	?	?
O=C(NCCO)c1cc2ccccc2c(=O)s1	-0.00474	-0.203	-7.9	-22.6	-0.6	-4.1	nt	nt
c1ccc(SCc2nc3ccccc3[nH]2)nc1	0.311	1.79	34.6	13.2	0.3	36.6	nt	nt
CCOC(=O)c1ccc(NC(=O)N2CCN(CCc3ccccc3)CC2)cc1	-2.21*	-2.4*	3.0	11.8	-0.2	-1.1	-1.67	-23.3	M1 antag confirm=459;mGluR4 antag=192

Compound activity as filed in PubChem.
